Assay results from ChEMBL document CHEMBL3351517, “Psychrophilins E-H and versicotide C, cyclic peptides from the marine-derived fungus Aspergillus versicolor ZLN-60” (J Nat Prod, 2014).
Calls of active or inactive are those of the source. The calls are words filed in the database; no cut-off is given here. Positions of bridges follow the written chain, without caps; N, C: chain ends. Non-standard residues stand in square brackets, D forms with d. Residues, ends and D or L forms follow the SMILES beside them. NMeW = CN[C@@H](Cc1c[nH]c2ccccc12)C(=O)O; 2Abz = Nc1ccccc1C(=O)O

How the values were obtained:
Format in all cases: functional, cell-based
[1] = tested on: SMMC-7721; experiment: Cytotoxicity against human SMMC7721 cells by SRB assay
[2] = tested on: A549; experiment: Cytotoxicity against human A549 cells by SRB assay
[3] = tested on: HeLa; experiment: Cytotoxicity against human HeLa cells by SRB assay
[4] = tested on: HepG2; experiment: Lipid-lowering activity in human HepG2 cells assessed as reduction in oleic acid-elicited intracellular lipid accumulation at 10 uM after 6 hrs by Oil Red O staining method
Summary of the method: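 HepG2 cells were kept in DMEM with 10% FBS and penicillin/streptomycin (100 μg/mL). At 70−80% confluence, cells were loaded with oleic acid (100 μM in DMEM) for 12 h. They were then exposed to test agent (10 μM) in DMEM/100 μM oleic acid for a further 6 h. Simvastatin served as positive control and DMEM/oleic acid as blank. Lipid was read by Oil Red O staining.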

SMILES | IC50 [1] [µM] | IC50 [2] [µM] | IC50 [3] [µM] | Activity [4]
CC(=O)N(C)[C@@H]1C(=O)N2CCC[C@H]2C(=O)Nc2ccccc2C(=O)n2cc(c3c(O)cccc32)[C@H]1O | > 100 | > 100 | > 100 | 
CC(=O)N[C@H]1Cc2cn(c3ccccc23)C(=O)c2ccccc2NC(=O)[C@@H]2CCCN2C1=O (Ac-Trp-Pro-[2Abz]; lactam 1-C) | > 100 | > 100 | > 100 | 
CC(=O)N(C)[C@H]1Cc2cn(c3ccccc23)C(=O)c2ccccc2NC(=O)[C@@H]2CCCN2C1=O (Ac-[NMeW]-Pro-[2Abz]; lactam 1-C) | > 100 | > 100 | > 100 | 
CC(=O)N(C)[C@@H]1C(=O)N2CCC[C@H]2C(=O)Nc2ccccc2C(=O)n2cc(c3ccccc32)[C@H]1O | > 100 | > 100 | > 100 | Active
